Consider 1 protein from ChEMBL document CHEMBL1137397, “Identification of selective, nonpeptidic nitrile inhibitors of cathepsin s using the substrate activity screening method” (J Med Chem, 2006).

What is called Km is the substrate concentration at which the rate is half of its maximum.

What all share (details): Homo sapiens
Substrate in series [1]: CCCC[C@@H](C(=O)Nc1ccc2c(C)c(CC(=O)O)c(=O)oc2c1)n1cc([C@@](C)(NC(=O)c2ccccc2)C(C)C)nn1
Description: (§1) Binding affinity to cathepsin S. The method, boiled down: (§2)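 Cathepsin S at 0.6 nM in pH 6.1 100 mM sodium phosphate with 100 mM NaCl, 1 mM DTT, 1 mM EDTA and 0.001% Tween-20. Enzyme preincubated 5 min at 37 °C with five inhibitor concentrations (10-90% inhibition), in duplicate. Cbz-Leu-Arg-AMC added at 5 and 2.5 µM, then AMC read (ex 355/em 450 nm) over 5 min. Ki by Dixon method.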

Substrate in series [2]: CCCC[C@@H](C(=O)Nc1ccc2c(C)c(CC(=O)O)c(=O)oc2c1)n1cc([C@@](C)(NC(=O)c2ccccc2)C2CCCCC2)nn1
The description is as §1. The method, boiled down: as §2

Substrate in series [3]: CCCC[C@@H](C(=O)Nc1ccc2c(C)c(CC(=O)O)c(=O)oc2c1)n1cc([C@@](C)(NC(=O)c2ccsc2)C(C)C)nn1
The series is described as §1. The method, boiled down: as §2

Substrate in series [4]: CCCC[C@@H](C(=O)Nc1ccc2c(C)c(CC(=O)O)c(=O)oc2c1)n1cc([C@@](C)(NC(=O)c2ccsc2)C2CCC(C)CC2)nn1
Described as §1. The method, boiled down:
as §2

Substrate in series [5]: CCCC[C@@H](C(=O)Nc1ccc2c(C)c(CC(=O)O)c(=O)oc2c1)n1cc([C@@](C)(NC(=O)c2ccsc2)C2CCCCC2)nn1
The series is described as §1. The method, boiled down:
as §2

B1: Cathepsin S (Homo sapiens), P25774 (protein)
chain: MKRLVCVLLVCSSAVAQLHKDPTLDHHWHLWKKTYGKQYKEKNEEAVRRLIWEKNLKFVMLHNLEHSMGMHSYDLGMNHLGDMTSEEVMSLMSSLRVPSQWQRNITYKSNPNRILPDSVDWREKGCVTEVKYQGSCGACWAFSAVGALEAQLKLKTGKLVSLSAQNLVDCSTEKYGNKGCNGGFMTTAFQYIIDNKGIDSDASYPYKAMDQKCQYDSKYRAATCSKYTELPYGREDVLKEAVANKGPVSVGVDARHPSFFLYRSGVYYEPSCTQNVNHGVLVVGYGDLNGKEYWLVKNSWGHNFGEEGYIRMARNKGNHCGIASFPSYPEI
Turning to B1, the Km in series [1] was 410 µM; in series [2] it was 57 µM; in series [3], 300 µM; in series [4], 17 µM; in series [5] it was 13 µM.
